Laboratory results published in ChEMBL document CHEMBL1154084, “Preparation and antitubercular activities in vitro and in vivo of novel Schiff bases of isoniazid” (Eur J Med Chem, 2009).
Values after ≈ are worked out from the molar mass of the structure shown.

What was measured:
[1] = Ratio of EC90 for Mycobacterium tuberculosis Erdman to MIC for Mycobacterium tuberculosis H37Rv; format: functional
[2] = test system: Mycobacterium tuberculosis; experiment: Antitubercular activity against Mycobacterium tuberculosis Erdman by broth dilution method; format: functional
Procedure, shortened: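 Modified 7H10 broth (no agar or malachite green; pH 6.6) with 10% OADC and 0.05% Tween 80; broth dilution MIC90. Inoculum grown 5 days at 37°C on rotary shaker, diluted to 100 Klett units/mL (about 5 × 10^7 cfu/mL), checked by triplicate 7H10 agar counts after 4 weeks at 37°C. Compounds dissolved in DMSO, diluted in distilled water; isoniazid and PAS as reference standards.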

Mus musculus = species on record: Mus musculus; experiment: Toxicity in C57BL/6 mouse assessed as overt toxicity; format: organism-based; settings: in vivo
Procedure, shortened: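 C57BL/6 mice infected intranasally with approximately one million viable M. tuberculosis organisms. Dosing by gavage at 25 mg/kg body weight (compound in DMSO diluted in distilled water), starting one day post-infection and given for two days. Animals observed for ill effects or overt toxicity until sacrifice by CO2 inhalation three days post-infection. Groups of six mice.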

[3] = test system: Mycobacterium tuberculosis; experiment: Antitubercular activity against Mycobacterium tuberculosis infected in C57BL/6 mouse assessed reduction in colony forming units per lung at 25 mg/kg administered for 2 days after 24 hrs post-infection measured after 3 days by short course therapy (Rvb=6.37 +/- 0.24 logCFU/lung); format: functional
[4] = test system: Mycobacterium tuberculosis; experiment: Antitubercular activity against Mycobacterium tuberculosis infected in CD1 mouse assessed colony forming units per lung at 25 mg/kg administered 5 days a week for 4 weeks after 1 week post-infection by long course therapy (Rvb=8.80 +/- 0.18 logCFU/lung); format: functional
[5] = test system: Mycobacterium tuberculosis; experiment: Antitubercular activity against Mycobacterium tuberculosis infected in C57BL/6 mouse assessed reduction in colony forming units per lung at 25 mg/kg administered for 2 days after 24 hrs post-infection measured after 3 days by short course therapy (Rvb=6.51 +/- 0.13 logCFU/lung); format: functional
[6] = test system: Mycobacterium tuberculosis; experiment: Antitubercular activity against Mycobacterium tuberculosis H37Rv by broth dilution method; format: functional
[7] = Selectivity index, ratio IC50 for african green monkey Vero cells to MIC for Mycobacterium tuberculosis H37Rv; format: functional
Procedure, shortened: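 Vero cells exposed 72 h, at up to ten times the MIC, with viability read by a cell proliferation assay. SI is IC50 divided by the MIC against H37Rv; the screening criterion is SI >10.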

[8] = test system: Mycobacterium tuberculosis; experiment: Bactericidal activity in Mycobacterium tuberculosis Erdman infected in mouse macrophages assessed as reduction of colony forming units after 7 days; format: functional; settings: 168 h
Procedure, shortened: (§1)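 CFU read at 7 days against drug-free controls. EC90 is the lowest concentration giving 90% CFU reduction (bacteriostatic); EC99 is the lowest giving 99% (bactericidal).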

[9] = test system: Mycobacterium tuberculosis; experiment: Bacteriostatic activity in Mycobacterium tuberculosis Erdman infected in mouse macrophages assessed as reduction of colony forming units after 7 days; format: functional; settings: 168 h; procedure, shortened: as §1

| Compound | Ratio [7] | MIC90 [6] [µg/mL] | also measured |
| --- | --- | --- | --- |
| NNC(=O)c1ccncc1 [ISONIAZID] |  |  | Ratio [1]: 1; MIC [2]: 0.03 µg/mL (≈ 0.219 µM); Activity (Mus musculus): Non-toxic; log10cfu [3]: 5.58; log10cfu [4]: 4.71; log10cfu [5]: 4.96; MIC [6]: 0.03 µg/mL (≈ 0.219 µM) |
| COc1cc(/C=N/NC(=O)c2ccncc2)cc(I)c1O | >160 | 0.39 (≈ 0.982 µM) |  |
| O=C(N/N=C/c1ccc(I)cc1)c1ccncc1 | >50 | 0.2 (≈ 0.57 µM) |  |
| CCOC(=O)/C(CCc1ccccc1)=N\NC(=O)c1ccncc1 | >1250 | 0.1 (≈ 0.307 µM) |  |
| O=C(N/N=C/c1c(Cl)cccc1Cl)c1ccncc1 |  | < 6.25 |  |
| CC(C)C/C=C(\C=N\NC(=O)c1ccncc1)C(C)C | >10 |  | log10cfu [5]: 5.49 |
| CC1C/C(=N/NC(=O)c2ccncc2)CC(C)(C)C1 (stereo not drawn) | >2000 | < 0.025 | Ratio [1]: 2.52; EC99 [8]: 0.15 µg/mL; EC90 [9]: 0.063 µg/mL (≈ 0.243 µM) |
| CC(C)=NNC(=O)c1ccncc1 | >10000 | 0.1 (≈ 0.564 µM) |  |
| O=C(N/N=C/c1ccccc1)c1ccncc1 [N'-BENZYLIDENE ISONICOTINOHYDRAZIDE] | 4000 | 0.05 (≈ 0.222 µM) |  |
| O=C(N/N=C/c1ccc(F)c(F)c1)c1ccncc1 |  | 1.56 (≈ 5.97 µM) |  |
| CCCCCCCCCCCC/C=N\NC(=O)c1ccncc1 | 374 | 0.2 (≈ 0.63 µM) |  |
| CCC/C(CC(=O)OCC)=N/NC(=O)c1ccncc1 [ETHYL BUTYRYL ACETATE ISONICOTINOYLHYDRAZONE] | >2631 | 0.39 |  |
| O=C(N/N=C/c1ccc(Br)cc1)c1ccncc1 | 12 | 3.13 (≈ 10.3 µM) |  |
| CC/C=C/C=N/NC(=O)c1ccncc1 | 712 | 0.05 (≈ 0.246 µM) | Ratio [1]: 0.56; EC99 [8]: 0.529 µg/mL; EC90 [9]: 0.028 µg/mL (≈ 0.138 µM) |
| CCOC(=O)C/C(C)=N\NC(=O)c1ccncc1 [ETHYL ACETOACETATE ISONICOTINOYLHYDRAZONE] | >5000 | 0.2 (≈ 0.802 µM) |  |
| COc1ccc(/C=C/C=N/NC(=O)c2ccncc2)cc1 | >50 |  |  |
| C/C=C/C=N/NC(=O)c1ccncc1 |  | < 6.25 |  |
| O=C(N/N=C/c1ccc(/C=N/NC(=O)c2ccncc2)cc1)c1ccncc1 | >126 | 0.05 (≈ 0.134 µM) |  |
| O=C(N/N=C/c1ccccc1OCc1ccccc1)c1ccncc1 |  |  | MIC90 [2]: 0.06 µg/mL (≈ 0.181 µM); Activity (Mus musculus): Non-toxic; log10cfu [3]: 5.49 |
| CCCCOc1ccc(/C=N/NC(=O)c2ccncc2)cc1 | >2000 | 0.1 (≈ 0.336 µM) |  |
| O=C(N/N=C/c1ccccc1[N+](=O)[O-])c1ccncc1 |  | 0.39 (≈ 1.44 µM) |  |
| O=C(N/N=C/C=N/NC(=O)c1ccncc1)c1ccncc1 |  | 0.1 (≈ 0.338 µM) |  |

| Compound | Ratio [7] | MIC90 [6] [µg/mL] | also measured |
| --- | --- | --- | --- |
| O=C(N/N=C/c1c(F)cccc1F)c1ccncc1 | >1250 | 0.1 (≈ 0.383 µM) | Ratio [1]: 0.37; EC99 [8]: 0.15 µg/mL; EC90 [9]: 0.037 µg/mL (≈ 0.142 µM) |
| CC(/C=N/NC(=O)c1ccncc1)=C\c1ccccc1 | >250 | 0.5 (≈ 1.88 µM) | log10cfu [5]: 5.22 |
| Nc1ccc(C(=O)O)c(O)c1 [AMINOSALICYLIC ACID] |  |  | MIC [2]: 0.03 µg/mL (≈ 0.196 µM) |
| O=C(NN=C1CCCCC1)c1ccncc1 | >40000 | 0.03 (≈ 0.138 µM) | Ratio [1]: 2.7; EC99 [8]: 0.42 µg/mL; EC90 [9]: 0.08 µg/mL (≈ 0.368 µM); log10cfu [4]: 4.65 |
| O=C(N/N=C/c1ccc(Cl)c([N+](=O)[O-])c1)c1ccncc1 | >64 | 0.39 (≈ 1.28 µM) | Ratio [1]: 0.2; EC99 [8]: 0.3 µg/mL; EC90 [9]: 0.078 µg/mL (≈ 0.256 µM) |
| CC(C)=CCC/C(C)=C/C=N/NC(=O)c1ccncc1 |  | 0.1 (≈ 0.369 µM) |  |
| O=C(N/N=C/c1cccc([N+](=O)[O-])c1)c1ccncc1 | 8 |  |  |
| O=C(N/N=C/c1ccc(Cl)c(Cl)c1)c1ccncc1 | >50 | 0.2 (≈ 0.68 µM) | Ratio [1]: 0.53; EC99 [8]: 0.596 µg/mL; EC90 [9]: 0.106 µg/mL (≈ 0.36 µM) |
| O=C(N/N=C/c1ccc(Cl)cc1)c1ccncc1 | >50 | 0.2 (≈ 0.77 µM) | Ratio [1]: 0.2; EC99 [8]: 0.14 µg/mL; EC90 [9]: 0.04 µg/mL (≈ 0.154 µM) |
| O=C(N/N=C/c1ccccc1Cl)c1ccncc1 | >128 | 0.78 (≈ 3 µM) |  |
| CC(C)=CCCC(C)C/C=N/NC(=O)c1ccncc1 (stereo not drawn) | >1000 | 0.2 (≈ 0.732 µM) |  |
| O=C(N/N=C/C=C(c1ccccc1)c1ccccc1)c1ccncc1 | 68 |  | Ratio [1]: 0.28; EC99 [8]: 0.121 µg/mL; EC90 [9]: 0.028 µg/mL (≈ 0.0855 µM) |
| CCCC/C=C/C=N/NC(=O)c1ccncc1 |  | < 6.25 |  |
| O=C(N/N=C/c1cccc(Cl)c1Cl)c1ccncc1 | >32 | 0.78 (≈ 2.65 µM) | Ratio [1]: 0.09; EC99 [8]: 0.3 µg/mL; EC90 [9]: 0.071 µg/mL (≈ 0.241 µM) |
| COc1cc(/C=N/NC(=O)c2ccncc2)cc(I)c1OC | 297 | 0.2 (≈ 0.486 µM) |  |
| CCCCC/C(=N\NC(=O)c1ccncc1)c1ccccc1 | 25 | 0.39 (≈ 1.32 µM) | Ratio [1]: 0.13; EC99 [8]: 0.25 µg/mL; EC90 [9]: 0.05 µg/mL (≈ 0.169 µM) |
| COc1ccccc1/C=C/C=N/NC(=O)c1ccncc1 |  | 0.1 (≈ 0.355 µM) |  |
| CCCCCCCCCCCCC/C=N\NC(=O)c1ccncc1 |  | 0.2 (≈ 0.603 µM) |  |
| CCC/C=C/C=N/NC(=O)c1ccncc1 |  | < 6.25 |  |
| CCCCCCOc1ccc(/C=N/NC(=O)c2ccncc2)cc1 | 1.5 |  |  |
| CCOC(=O)C/C(Cc1ccccc1)=N/NC(=O)c1ccncc1 | >1250 | 0.1 (≈ 0.307 µM) | Ratio [1]: 0.1; EC99 [8]: 0.211 µg/mL; EC90 [9]: 0.01 µg/mL (≈ 0.0307 µM) |
| CCCC/C=C(\C=N\NC(=O)c1ccncc1)CCC | 1.6 |  |  |
